bovine MsrA act = bovine methionine sulfoxide reductase A activation; activation, % at 10.6 µM; purified bovine MsrA, absorbance read-out; 0.3% of 360,000 active; AID 602163; in the data active = activation above about 7.5%;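 note: 0% = vehicle and 100% = reference activator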
proCasp7 act = counter-screen: procaspase-7 (human) activation; 0.093% of 330,000 active; P55210; recombinant procaspase-7, Ac-DEVD-pNA absorbance 405 nm; D23A/D198A/D206A triple mutant, cannot self-cleave; scale: DMSO 0, 5 µM enzyme 100; activation, % at 8.5 µM;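 active = percent activation above the screen-wide mean plus 3 SD, cut at about 25% in these data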
Target sequence (P55210 whole entry D23A/D198A/D206A): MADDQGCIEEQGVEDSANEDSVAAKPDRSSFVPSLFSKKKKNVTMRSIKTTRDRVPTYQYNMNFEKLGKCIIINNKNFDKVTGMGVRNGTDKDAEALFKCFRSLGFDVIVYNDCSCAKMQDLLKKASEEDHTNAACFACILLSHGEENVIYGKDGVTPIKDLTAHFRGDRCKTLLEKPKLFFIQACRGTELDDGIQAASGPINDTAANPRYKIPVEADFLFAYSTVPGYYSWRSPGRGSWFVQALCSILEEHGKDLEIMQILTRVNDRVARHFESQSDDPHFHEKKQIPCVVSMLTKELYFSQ
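Detection: p-Nitroaniline absorbance at 405 nm, read at 0 and 120 min; system: Uncleavable procaspase-7 mutant enzyme; evaluation: % activation from two-timepoint absorbance difference, scaled to controls; times: 1 h enzyme–compound preincubation and 2 h substrate reaction, both 25 °C; buffer or medium: Zinc-free HEPES pH 7.4 with 300 mM NaCl, 0.01% Triton X-100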
MsrA inhibitor = inhibitors of bovine MsrA. purified bovine MsrA, absorbance read-out. inhibition, % at 15.5 µM. 0.75% of 360,000 active;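 note: 0% = vehicle wells with enzyme and 100% = reference inhibitor wells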
proCasp3 act = procaspase-3 (human) activation | 0.11% of 330,000 active | activation, % at 8.5 µM | AID 463141 | P42574 | recombinant procaspase-3 D3A, Ac-DEVD-pNA absorbance 405 nm;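 active = activation above the mean of all tested compounds plus 3 SD, cut at about 21% in these data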;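 note: 0% = DMSO alone and 100% = DMSO wells spiked with extra 5 µM PC-3 D3A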
Target sequence (P42574 whole entry D9A/D28A/D175A): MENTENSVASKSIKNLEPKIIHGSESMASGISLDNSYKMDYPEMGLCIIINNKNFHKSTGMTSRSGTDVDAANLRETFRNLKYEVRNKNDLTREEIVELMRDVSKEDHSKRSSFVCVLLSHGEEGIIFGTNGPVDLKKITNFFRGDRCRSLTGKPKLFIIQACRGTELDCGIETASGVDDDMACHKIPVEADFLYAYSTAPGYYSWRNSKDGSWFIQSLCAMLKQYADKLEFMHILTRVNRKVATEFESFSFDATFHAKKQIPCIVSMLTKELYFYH
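Assay system – Procaspase-3 D3A mutant · Benchmarks – DMSO low control, extra-enzyme high control · Technique – 405 nm absorbance of p-nitroaniline, reads at 0 and 120 min · Doses – 8.5 µM nominal · Measure – % activation between DMSO and enzyme-spiked controls · Also added – Ac-DEVD-pNA chromogenic peptide substrate · Schedule – 1 h compound preincubation, 2 h substrate hydrolysis at 25 °C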
TbMetRS inhib = blocks T. brucei methionyl-tRNA synthetase activity; purified T. brucei MetRS, ATP depletion, Kinase-Glo luminescence; inhibition, % at 11.9 µM; 0.4% of 360,000 active; AID 624268;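 active = inhibition above a per-plate cutoff of the control wells' mean inhibition plus 3 SD, cut at about 5.5% in these data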;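 note: 0% = DMSO wells median and 100% = median of wells with control inhibitor compound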
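Test system – parasite MetRS enzyme · Reagent – substrates ATP, L-methionine and bulk Escherichia coli tRNA · Doses – 11.9 µM compound single dose, 0.9% DMSO · Times – 15 min enzyme-compound preincubation, 2 h reaction, 10 min detection, 25 °C · Signal – Kinase-Glo luminescence, ATP depletion format · Controls – DMSO-only wells as low control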
MsrA conf = bovine MsrA inhibition, confirmed. shares compounds with MsrA inhibitor. purified bovine MsrA, absorbance read-out. 41% of 2,300 active. inhibition, % at 15.5 µM;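 note: coupled to thioredoxin reductase with NADPH and selenocystamine and DMSO as substrate; 0% = vehicle only and 100% = full effect of reference inhibitor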
An asterisk follows results filed as active. A selection: hits, their analogues and other compounds. The true share with any hit is near 1.5%. Cut-off read from the data, not from the text of the source, unless noted: active = inhibition above about 4.5%; inactive = the rest.

Results for CC(C)CC1O[C@@H](C)[C@@H]2CN3CCc4c([nH]c5ccccc45)[C@@H]3C[C@@H]2N1C (some centres undefined) ?
MsrA inhibitor: 0

What do the screens show for `COc1ccc(N2C(=O)c3n[nH]c(C(C)C)c3C2c2ccc(F)cc2)cc1` (centres undefined)?
MsrA inhibitor: -1

Results for CCN(CC)C(=O)COc1cc(C)c(Cl)c(C)c1 ?
bovine MsrA act: -1; proCasp7 act: 7; MsrA inhibitor: 37*; proCasp3 act: -9; TbMetRS inhib: -1; MsrA conf: 1

Results for COc1cccc(CC(=O)NCC2CCN(C(=O)C(=O)c3cccs3)CC2)c1 ?
MsrA inhibitor: 1

What do the screens show for `COC(=O)c1cc2c(c3c4cc(C)ccc4n(C(=O)c4ccccc4)c13)C(=O)N(Cc1ccccc1)C2`?
MsrA inhibitor: 0

What do the screens show for `C[C@@H]1CN([C@@H](C)CO)C(=O)CCCn2cc(nn2)CO[C@H]1CN(C)C(=O)NC1CCCCC1`?
MsrA inhibitor: -1

How did CCCCCn1cc(CCC(=O)Nc2ccc(N(C)c3ccccn3)cc2)c2ccccc21 do in these assays?
MsrA inhibitor: 0

How did COCc1cc(C)nc(OCC(=O)N/N=C/c2ccc(C)o2)c1C#N do in these assays?
bovine MsrA act: -5; proCasp7 act: 2; MsrA inhibitor: 6.7*; proCasp3 act: -4; TbMetRS inhib: -1; MsrA conf: 2

How did C/C(=N\Nc1ccc(S(N)(=O)=O)cc1[N+](=O)[O-])c1ccccc1O do in these assays?
bovine MsrA act: -15; proCasp7 act: 6; MsrA inhibitor: 9.9*; proCasp3 act: 5; TbMetRS inhib: 0; MsrA conf: 4.7*

How did CCCc1nc(SCc2ccccn2)c2c(=O)n(C)c(=O)n(C)c2n1 do in these assays?
bovine MsrA act: -3; proCasp7 act: 14; MsrA inhibitor: 11*; proCasp3 act: 3; TbMetRS inhib: 0; MsrA conf: 9.2*

What do the screens show for `N#Cc1c(N2CCCC2)ccc(Br)c1Cl`?
bovine MsrA act: -11; proCasp7 act: 13; MsrA inhibitor: 6.0*; proCasp3 act: 9; TbMetRS inhib: -1; MsrA conf: 9.0*

What do the screens show for `O=[N+]([O-])c1ccc(N2CCN(S(=O)(=O)c3ccccc3)CC2)cc1NCc1cccnc1`?
bovine MsrA act: -7; proCasp7 act: 6; MsrA inhibitor: 9.1*; proCasp3 act: 10; TbMetRS inhib: -1; MsrA conf: 2

How did CCOC(=O)C1=C(C(=O)OCC)C2N(Cc3ccc(Br)cc3)c3ccccc3[C@@]23C[C@@H](C(=O)OC)N(S(=O)(=O)c2ccc(OC)cc2)C3=N1 (some centres undefined) do in these assays?
MsrA inhibitor: 0

How did Cc1ccc(C(=O)N/N=C/C=C/c2ccccc2)o1 do in these assays?
bovine MsrA act: -7; proCasp7 act: 8; MsrA inhibitor: 8.8*; proCasp3 act: 3; TbMetRS inhib: -1; MsrA conf: 8.2*

How did COc1cc(-c2c(C#N)c(N)nc3[nH]c(=S)[nH]c(=O)c23)ccc1O do in these assays?
bovine MsrA act: 0; proCasp7 act: 6; MsrA inhibitor: 5.0*; proCasp3 act: 5; TbMetRS inhib: -1; MsrA conf: 4

What do the screens show for `CCCCCCCC(=O)N1c2ccccc2NC(=O)C1CC(=O)Nc1ccc(C(=O)O)cc1` (centres undefined)?
bovine MsrA act: 0; proCasp7 act: -1; MsrA inhibitor: 0; proCasp3 act: -7; TbMetRS inhib: 0

What do the screens show for `CN(C)c1ccc(C(=O)N/N=C/c2ccccn2)cc1`?
bovine MsrA act: -3; proCasp7 act: 4; MsrA inhibitor: 7.4*; proCasp3 act: 5; TbMetRS inhib: 0; MsrA conf: 4

What do the screens show for `O=C(N/N=C/C(Br)=C/c1ccccc1)c1cnccn1`?
bovine MsrA act: -6; proCasp7 act: 5; MsrA inhibitor: 6.3*; proCasp3 act: 7; TbMetRS inhib: 0; MsrA conf: 4.6*

What do the screens show for `COc1ccc(C2=NS(=O)(=O)N(C)C(C(=O)N3CCC(C(N)=O)CC3)=C2)cc1`?
bovine MsrA act: -4; proCasp7 act: 9; MsrA inhibitor: 6.1*; proCasp3 act: 1; TbMetRS inhib: 0; MsrA conf: 3

What do the screens show for `CC(C)(C)OC(=O)N[C@@H]1C=CC(=O)C1`?
MsrA inhibitor: 0

How did CC(C)OC(=O)[C@@H](Cc1ccccc1)N[C@H](/C=C/c1ccccc1)[C@@H](O)Cc1ccccc1 do in these assays?
MsrA inhibitor: 1

What do the screens show for `Cc1ccc(/C=N/N=C2/NC(=O)C(CC(=O)N3CCOCC3)S2)cc1` (centres undefined)?
bovine MsrA act: -4; proCasp7 act: -12; MsrA inhibitor: 5.8*; proCasp3 act: -11; TbMetRS inhib: 0; MsrA conf: 2

How did O=C1OC(c2ccco2)=N/C1=C\c1ccc(-c2cccc(C(F)(F)F)c2)o1 do in these assays?
bovine MsrA act: -2; proCasp7 act: -14; MsrA inhibitor: 5.6*; proCasp3 act: -1; TbMetRS inhib: 0; MsrA conf: 2

What do the screens show for `COc1ccccc1NS(=O)(=O)c1cc([N+](=O)[O-])ccc1N/N=C/c1sc(N2CCOCC2)nc1-c1ccccc1`?
bovine MsrA act: -2; proCasp7 act: -4; MsrA inhibitor: 11*; proCasp3 act: 0; TbMetRS inhib: 0; MsrA conf: 7.0*

Results for CC(=O)c1ccc(N2CCN(S(=O)(=O)c3c(C(=O)N4CCCC4)c(C)n(C)c3C)CC2)cc1 ?
bovine MsrA act: -3; proCasp7 act: -2; MsrA inhibitor: 5.1*; proCasp3 act: 2; TbMetRS inhib: -1; MsrA conf: 4

How did CCOC(=O)/C(C#N)=C1/C=CN(Cc2ccccc2)C=N1 do in these assays?
bovine MsrA act: -5; proCasp7 act: 1; MsrA inhibitor: 7.4*; proCasp3 act: 5; TbMetRS inhib: 0; MsrA conf: 5.7*

What do the screens show for `CN(CC1COc2ccccc2O1)C(=O)c1ccc(N(C)C)cc1` (centres undefined)?
bovine MsrA act: -2; proCasp7 act: -5; MsrA inhibitor: 0; proCasp3 act: 7; TbMetRS inhib: -1

What do the screens show for `COC(=O)C1=C(C)N(C)C(=NCc2ccccc2C(F)(F)F)NC1c1ccc(C(F)(F)F)cc1` (centres undefined)?
MsrA inhibitor: -1

What do the screens show for `COc1ccc(-c2cc(=O)oc3c(C)c(O)ccc23)cc1`?
bovine MsrA act: -4; proCasp7 act: 8; MsrA inhibitor: 12*; proCasp3 act: -2; TbMetRS inhib: 0; MsrA conf: 3
